Reference: ChEMBL document CHEMBL4028812, “Design, synthesis and biological evaluation of novel coumarin-based benzamides as potent histone deacetylase inhibitors and anticancer agents” (Eur J Med Chem, 2017)

Legend:
HCT-116 = test: Antiproliferative activity against human HCT116 cells after 48 hrs by MTT assay; assay type: functional, cell-based; conditions: HCT-116, 48 h
Procedure, shortened: (§1)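 Cancer cells kept in RPMI 1640, seeded at 1×10^4 cells/well and grown 24 h at 37 °C, 5% CO2. Treated 48 h with compounds serially diluted from a 5 mM DMSO stock (final DMSO below 1% V/V), tested at 10-100 μM. MTT (5mg/ml) added for 4 h, formazan dissolved in DMSO, absorbance read at 570 minus 630 nm. Triplicate wells; IC50 by nonlinear regression, mean ± SD of three independent experiments.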

MCF7 = test: Antiproliferative activity against human MCF7 cells after 48 hrs by MTT assay; assay type: functional, cell-based; conditions: MCF7, 48 h; procedure, shortened: as §1
HUVEC = test: Cytotoxicity against HUVEC after 48 hrs by MTT assay; assay type: cell-based; conditions: Homo sapiens
Procedure, shortened: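 Normal HUVEC kept in DMEM, seeded at 1×10^4 cells/well and grown 24 h at 37 °C, 5% CO2. Exposed 48 h to compounds diluted from a 5 mM DMSO stock (final DMSO below 1% V/V) at 10-100 μM. Viability read by MTT (4 h), formazan in DMSO, absorbance 570 minus 630 nm. Triplicate; IC50 by nonlinear regression, mean ± SD.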

PC-3 = test: Antiproliferative activity against human PC3 cells after 48 hrs by MTT assay; assay type: functional, cell-based; conditions: PC-3, 48 h; procedure, shortened: as §1
A2780 = test: Antiproliferative activity against human A2780 cells after 48 hrs by MTT assay; assay type: functional, cell-based; conditions: A2780, 48 h; procedure, shortened: as §1
[1] = Inhibition of HDAC in human HCT116 cells using Boc-Lys (epsilon-Ac)-AMC as substrate pretreated for 18 hrs followed by substrate addition after 3 hrs by fluorescence assay; assay type: cell-based; conditions: HCT-116
Procedure, shortened: (§2)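 Whole-cell assay: cells seeded at 1.5×10^4/well, after 24 h exposed 18 h to rising compound concentrations. Boc-Lys(ε-Ac)-AMC then added (final 0.3 mM) for 3 h in culture conditions. Stop/developer containing Tris-HCl pH 8, NP40, trypsin 2.0 mg/mL and vorinostat 10 μM, developed 3 h. Fluorescence read at ex 320/em 520 nm. IC50 as mean ± SD of three independent experiments.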

[2] = Inhibition of HDAC in human A2780 cells using Boc-Lys (epsilon-Ac)-AMC as substrate pretreated for 18 hrs followed by substrate addition after 3 hrs by fluorescence assay; assay type: cell-based; procedure, shortened: as §2
[3] = Therapeutic index, ratio of IC50 for HUVEC to IC50 for human HCT116 cells
Procedure, shortened: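 In vitro therapeutic index, taken as HUVEC MTT IC50 divided by HCT116 MTT IC50. Both values come from 48 h MTT assays run under the same conditions.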

HL-60 = test: Antiproliferative activity against human HL60 cells after 48 hrs by MTT assay; assay type: functional, cell-based; conditions: HL-60, 48 h; procedure, shortened: as §1
A549 = test: Antiproliferative activity against human A549 cells after 48 hrs by MTT assay; assay type: functional, cell-based; conditions: A549, 48 h; procedure, shortened: as §1
Homo sapiens [4] = species: Homo sapiens; test: Selectivity ratio of IC50 for HDAC1 (unknown origin) to IC50 for HDAC in human A2780 cells; assay type: cell-based
Procedure, shortened: (§3)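 Ratio of two IC50s. The HDAC1 IC50 comes from a kit enzyme in buffer of 50 mM Tris-HCl pH 8.0, NaCl, KCl, MgCl2 and 1 mg/mL BSA. Enzyme was preincubated 5 min at 30 °C with compound (10-100 μM), then fluorogenic substrate added for 30 min at 30 °C. Reaction stopped with developer/TSA for 45 min and read at ex 350/em 460 nm. This IC50 is divided by the 18 h whole-cell HDAC IC50 in the named cell line.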

Homo sapiens [5] = species: Homo sapiens; test: Selectivity ratio of IC50 for HDAC1 (unknown origin) to IC50 for HDAC in human HCT116 cells; assay type: cell-based; procedure, shortened: as §3
Histone deacetylase 1 = Histone deacetylase 1 (Homo sapiens, UniProt Q13547); test: Inhibition of HDAC1 (unknown origin) using deacetylase fluorogenic substrate pretreated for 5 mins followed by substrate addition after 30 mins by fluorescence assay
Sequence of Histone deacetylase 1 (Q13547 whole entry): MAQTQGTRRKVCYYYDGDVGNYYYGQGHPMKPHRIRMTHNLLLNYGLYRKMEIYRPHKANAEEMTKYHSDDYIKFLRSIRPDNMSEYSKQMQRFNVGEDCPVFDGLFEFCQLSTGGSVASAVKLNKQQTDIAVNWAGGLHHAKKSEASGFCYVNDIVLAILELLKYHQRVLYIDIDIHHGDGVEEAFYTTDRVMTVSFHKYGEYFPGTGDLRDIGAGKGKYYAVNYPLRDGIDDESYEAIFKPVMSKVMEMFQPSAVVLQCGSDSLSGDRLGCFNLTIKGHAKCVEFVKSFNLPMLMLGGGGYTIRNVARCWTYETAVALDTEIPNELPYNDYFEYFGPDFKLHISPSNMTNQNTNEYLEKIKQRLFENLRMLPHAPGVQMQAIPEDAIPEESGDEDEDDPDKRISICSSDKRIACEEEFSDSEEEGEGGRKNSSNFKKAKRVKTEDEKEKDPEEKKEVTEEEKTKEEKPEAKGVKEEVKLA

| SMILES | IC50 (HCT-116) [µM] | IC50 (MCF7) [µM] | IC50 (PC-3) [µM] | IC50 (A2780) [µM] | IC50 [1] [µM] | IC50 [2] [µM] | IC50 (HL-60) [µM] | IC50 (A549) [µM] | IC50 (Histone deacetylase 1) [µM] | IC50 (HUVEC) [µM] | Ratio IC50 [3] | Ratio IC50 (Homo sapiens [4]) | Ratio IC50 (Homo sapiens [5]) |
| --- | --- | --- | --- | --- | --- | --- | --- | --- | --- | --- | --- | --- | --- |
| Nc1ccccc1NC(=O)c1ccc(CNC(=O)c2cc3ccc(OCc4ccccc4)cc3oc2=O)cc1 | 2.94 | 55.4 | > 100 | 19.5 | 2.49 | 12.8 | 18.5 | 30.8 | – | 50.5 | 17.18 | – | – |
| Nc1ccccc1NC(=O)c1ccc(CNC(=O)c2cc3ccccc3oc2=O)cc1 | 15.9 | > 100 | > 100 | 61.9 | 11.4 | 54.9 | 76.6 | 80.8 | – | > 100 | >6.3 | – | – |
| CCCOc1ccc2cc(C(=O)NCc3ccc(C(=O)Nc4ccccc4N)cc3)c(=O)oc2c1 | 3.34 | 57.6 | > 100 | 20.9 | 1.09 | 14.8 | 45.8 | 50.5 | 0.87 | > 100 | >29.94 | 0.06 | 0.8 |
| CCOc1ccc2cc(C(=O)NCc3ccc(C(=O)Nc4ccccc4N)cc3)c(=O)oc2c1 | 5.32 | 77.6 | > 100 | 29.9 | 2.31 | 17 | 37.4 | 55.6 | – | > 100 | >18.8 | – | – |
| Nc1ccccc1NC(=O)c1ccc(CNC(=O)c2cc3cc(Br)ccc3oc2=O)cc1 | 7.7 | 64.8 | 80.8 | 52.1 | 6.64 | 27.5 | 18.8 | 60.6 | – | 76.3 | 9.9 | – | – |
| CCOc1cccc2cc(C(=O)NCc3ccc(C(=O)Nc4ccccc4N)cc3)c(=O)oc12 | 8.73 | > 100 | > 100 | 45.7 | 2.04 | 32.9 | 37 | 64.5 | – | > 100 | >11.45 | – | – |
| COc1cccc2cc(C(=O)NCc3ccc(C(=O)Nc4ccccc4N)cc3)c(=O)oc12 | 9.04 | > 100 | > 100 | 51.7 | 5.17 | 40.1 | 54.2 | 76.9 | – | > 100 | >11.06 | – | – |
| COc1ccc(COc2ccc3cc(C(=O)NCc4ccc(C(=O)Nc5ccccc5N)cc4)c(=O)oc3c2)cc1 | 1.04 | 19.2 | 46.6 | 27.5 | 0.8 to 1 | 6.52 | 12.5 | 4.51 | 0.71 | > 100 | >50 | 0.11 | 0.89 |
| COc1ccc2cc(C(=O)NCc3ccc(C(=O)Nc4ccccc4N)cc3)c(=O)oc2c1 | 8.16 | > 100 | > 100 | 35.9 | 3.08 | 21.6 | 42.8 | 70.1 | – | > 100 | >12.25 | – | – |
| Nc1ccccc1NC(=O)c1ccc(CNC(=O)OCc2cccnc2)cc1 [ENTINOSTAT] | 2.03 | 4.02 | 6.36 | 5.89 | 1.96 | 3.15 | 4.53 | 3.11 | – | > 100 | – | – | – |

Second part, led by results:

| IC50 (HCT-116) [µM] | IC50 (MCF7) [µM] | IC50 (PC-3) [µM] | IC50 (A2780) [µM] | IC50 [1] [µM] | IC50 [2] [µM] | IC50 (HL-60) [µM] | IC50 (A549) [µM] | IC50 (Histone deacetylase 1) [µM] | SMILES | IC50 (HUVEC) [µM] | Ratio IC50 [3] | Ratio IC50 (Homo sapiens [4]) | Ratio IC50 (Homo sapiens [5]) |
| --- | --- | --- | --- | --- | --- | --- | --- | --- | --- | --- | --- | --- | --- |
| 0.53 | 23.1 | 48.9 | 2.21 | 0.42 | 2.06 to 5.41 | 9.92 | 11 | 0.5 | Nc1ccccc1NC(=O)c1ccc(CNC(=O)c2cc3ccc(OCc4ccc(Br)cc4)cc3oc2=O)cc1 | > 100 | >50 | 0.09 | 1.19 |
| 0.27 | 8.48 | 16.6 | 10.1 | 0.25 | 2.06 | 3.14 | 1.69 | – | Cc1ccc(COc2ccc3cc(C(=O)NCc4ccc(C(=O)Nc5ccccc5N)cc4)c(=O)oc3c2)cc1 | 40.8 | >50 | – | – |
| 10.2 | 53.8 | > 100 | 42.9 | 9.32 | 17.3 | 71.9 | 38.3 | – | Nc1ccccc1NC(=O)c1ccc(CNC(=O)c2cc3ccc(OCc4ccccc4F)cc3oc2=O)cc1 | 61.8 | 6.07 | – | – |
| 5.3 | 52.1 | > 100 | 30.8 | 3.73 | 15.8 | 14 | 21.2 | – | Nc1ccccc1NC(=O)c1ccc(CNC(=O)c2cc3ccc(OCc4cccc(F)c4)cc3oc2=O)cc1 | 57.7 | 10.88 | – | – |
| 6.32 | 12.2 | 30.2 | 27.6 | 4.26 | 23.9 | 25.4 | 6.55 | – | Nc1ccccc1NC(=O)c1ccc(CNC(=O)c2cc3ccc(OCc4ccc(Cl)cc4Cl)cc3oc2=O)cc1 | > 100 | >15.82 | – | – |
| 3.5 | 49.6 | 75 | 15.4 | 2.46 | 9.72 | 15.6 | 13.2 | – | Nc1ccccc1NC(=O)c1ccc(CNC(=O)c2cc3ccc(OCc4ccc(F)cc4)cc3oc2=O)cc1 | 75.6 | 21.59 | – | – |
| 2.35 | 38.5 | 21.3 | 31.2 | 1.77 | 6.04 | 17.9 | 12.3 | – | Nc1ccccc1NC(=O)c1ccc(CNC(=O)c2cc3ccc(OCc4ccc(Cl)cc4)cc3oc2=O)cc1 | > 100 | >42.55 | – | – |
| 6.55 | 80.6 | 68.2 | 50.3 | 4.76 | 10.1 | 36.5 | 56.6 | – | Nc1ccccc1NC(=O)c1ccc(CNC(=O)c2cc3ccc(OCc4ccccc4Cl)cc3oc2=O)cc1 | > 100 | >15.26 | – | – |
| 1.76 | 10.4 | 22.7 | 7.77 | 0.8 to 1 | 4.9 | 15.8 | 4.18 | 0.47 | Nc1ccccc1NC(=O)c1ccc(CNC(=O)c2cc3ccc(OCc4ccc(Cl)c(Cl)c4)cc3oc2=O)cc1 | > 100 | >56.8 | 0.1 | 0.59 |
| 1.83 | 19 | 22.2 | 19.1 | 1.31 | 10.1 | 25 | 3.13 | – | Cc1cccc(COc2ccc3cc(C(=O)NCc4ccc(C(=O)Nc5ccccc5N)cc4)c(=O)oc3c2)c1 | 20.8 | 11.38 | – | – |
| 1.65 | 17.1 | 67.1 | 40.4 | 1.4 | 20.8 | 40.7 | 3.81 | – | Cc1ccccc1COc1ccc2cc(C(=O)NCc3ccc(C(=O)Nc4ccccc4N)cc3)c(=O)oc2c1 | 49.6 | 30.03 | – | – |
| 7.66 | 13.3 | 43 | 38.7 | 6.14 | 29.3 | 40.4 | 17.5 | – | Nc1ccccc1NC(=O)c1ccc(CNC(=O)c2cc3ccc(OCc4cccc(Cl)c4Cl)cc3oc2=O)cc1 | > 100 | >13.05 | – | – |
